The results in this text go back to ChEMBL document CHEMBL4145462, “Nitrogen-containing ecdysteroid derivatives vs. multi-drug resistance in cancer: Preparation and antitumor activity of oximes, oxime ethers and a lactam” (Eur J Med Chem, 2018).

A word on the IC50: it is the concentration at which inhibition is half-maximal. Read a high IC50 as weaker potency in that assay. The term inhibition denotes the drop in the measured response relative to a control, in per cent.

Tested on in one series: not listed separately
The series is described as follows: Synergistic cytotoxicity against mouse L5178 cells assessed as combination index at ED50 using 37.5:1 test compound to doxorubicin ratio after 48 hrs by MTT-based checkerboard microplate method. The class given is functional.
Conditions: not given
Put shortly:
(§1)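 Checkerboard microplate combinations of compound with doxorubicin at constant molar ratios. 5 × 10^4 cells/well in McCoy's 5A, 48 h at 37°C, 5% CO2. MTT added to 0.5 mg/mL final for 4 h, SDS/HCl overnight, OD read at 540 and 630 nm. Combination indices derived per ratio for 50%, 75% and 90% growth inhibition by median-effect analysis.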
Take `C=CCO/N=C1/C=C2C3=CC[C@H]([C@@]4(C)OC(C)(C)O[C@@H]4CCC(C)(C)O)[C@@]3(C)CC[C@@H]2[C@@]2(C)C[C@@H]3OC(C)(C)O[C@@H]3C[C@@H]12`: the CI is 0.46.

On to `C=CCO/N=C1/C=C2[C@H](CC[C@]3(C)[C@@H]([C@@]4(C)OC(C)(C)O[C@@H]4CCC(C)(C)O)CC[C@@]23O)[C@@]2(C)C[C@@H]3OC(C)(C)O[C@@H]3C[C@@H]12`, for which the CI is 1.08.

Tested on in a further series: not listed separately
Kind of series: Synergistic cytotoxicity against mouse L5178 cells assessed as combination index at ED50 using 18.75:1 test compound to doxorubicin ratio after 48 hrs by MTT-based checkerboard microplate method. The class given is functional.
Conditions: not given
The method, boiled down:
as §1
`C=CCO/N=C1/C=C2[C@H](CC[C@]3(C)[C@@H]([C@@]4(C)OC(C)(C)O[C@@H]4CCC(C)(C)O)CC[C@@]23O)[C@@]2(C)C[C@@H]3OC(C)(C)O[C@@H]3C[C@@H]12`: the CI was found to be 1.05.

Tested on in a further series: not listed separately
Kind of series: Synergistic cytotoxicity against mouse L5178 cells expressing human ABCB1 assessed as combination index at ED75 using 30:1 test compound to doxorubicin ratio after 48 hrs by MTT-based checkerboard microplate method. In kind it is functional.
Conditions: not given
The method, boiled down:
as §1
On to `C=CCO/N=C1/C=C2C3=CC[C@H]([C@@]4(C)OC(C)(C)O[C@@H]4CCC(C)(C)O)[C@@]3(C)CC[C@@H]2[C@@]2(C)C[C@@H]3OC(C)(C)O[C@@H]3C[C@@H]12`, for which the CI was 0.32.

As to `C=CCO/N=C1/C=C2[C@H](CC[C@]3(C)[C@@H]([C@@]4(C)OC(C)(C)O[C@@H]4CCC(C)(C)O)CC[C@@]23O)[C@@]2(C)C[C@@H]3OC(C)(C)O[C@@H]3C[C@@H]12`, the CI was 0.22.

Tested on in the next series: not listed separately
The series is described as follows: Synergistic cytotoxicity against mouse L5178 cells assessed as combination index at ED90 using 37.5:1 test compound to doxorubicin ratio after 48 hrs by MTT-based checkerboard microplate method. The class given is functional.
Conditions: not given
The method, boiled down:
as §1
As to `C=CCO/N=C1/C=C2C3=CC[C@H]([C@@]4(C)OC(C)(C)O[C@@H]4CCC(C)(C)O)[C@@]3(C)CC[C@@H]2[C@@]2(C)C[C@@H]3OC(C)(C)O[C@@H]3C[C@@H]12`, the CI came out at 0.47.

On to `C=CCO/N=C1/C=C2[C@H](CC[C@]3(C)[C@@H]([C@@]4(C)OC(C)(C)O[C@@H]4CCC(C)(C)O)CC[C@@]23O)[C@@]2(C)C[C@@H]3OC(C)(C)O[C@@H]3C[C@@H]12`, for which the CI is 1.2.

Tested on in another series: not listed separately
Kind of series: Synergistic cytotoxicity against mouse L5178 cells assessed as combination index at ED75 using 18.75:1 test compound to doxorubicin ratio after 48 hrs by MTT-based checkerboard microplate method. The class given is functional.
Conditions: not given
Put shortly:
as §1
Take `C=CCO/N=C1/C=C2[C@H](CC[C@]3(C)[C@@H]([C@@]4(C)OC(C)(C)O[C@@H]4CCC(C)(C)O)CC[C@@]23O)[C@@]2(C)C[C@@H]3OC(C)(C)O[C@@H]3C[C@@H]12`: the CI is 1.13.

Tested on in another series: not listed separately
The series is described as follows: Synergistic cytotoxicity against mouse L5178 cells assessed as combination index at ED50 using 300:1 test compound to doxorubicin ratio after 48 hrs by MTT-based checkerboard microplate method. In kind it is functional.
Conditions: not given
Put shortly:
as §1
With `C=CCO/N=C1/C=C2C3=CC[C@H]([C@@]4(C)OC(C)(C)O[C@@H]4CCC(C)(C)O)[C@@]3(C)CC[C@@H]2[C@@]2(C)C[C@@H]3OC(C)(C)O[C@@H]3C[C@@H]12`, the CI was 0.73.

With `C=CCO/N=C1/C=C2[C@H](CC[C@]3(C)[C@@H]([C@@]4(C)OC(C)(C)O[C@@H]4CCC(C)(C)O)CC[C@@]23O)[C@@]2(C)C[C@@H]3OC(C)(C)O[C@@H]3C[C@@H]12`, the CI came to 0.93.

Tested on in the next series: not listed separately
Kind of series: Synergistic cytotoxicity against mouse L5178 cells assessed as combination index at ED90 using 18.75:1 test compound to doxorubicin ratio after 48 hrs by MTT-based checkerboard microplate method. In kind it is functional.
Conditions: not given
Put shortly: as §1
For the molecule `C=CCO/N=C1/C=C2[C@H](CC[C@]3(C)[C@@H]([C@@]4(C)OC(C)(C)O[C@@H]4CCC(C)(C)O)CC[C@@]23O)[C@@]2(C)C[C@@H]3OC(C)(C)O[C@@H]3C[C@@H]12`, the CI is on record as 1.25.

Tested on in a further series: not listed separately
Kind of series: Synergistic cytotoxicity against mouse L5178 cells expressing human ABCB1 assessed as combination index at ED90 using 15:1 test compound to doxorubicin ratio after 48 hrs by MTT-based checkerboard microplate method. In kind it is functional.
Conditions: not given
The method, boiled down:
as §1
Turning to `C=CCO/N=C1/C=C2C3=CC[C@H]([C@@]4(C)OC(C)(C)O[C@@H]4CCC(C)(C)O)[C@@]3(C)CC[C@@H]2[C@@]2(C)C[C@@H]3OC(C)(C)O[C@@H]3C[C@@H]12`, the CI amounted to 0.22.

As for `C=CCO/N=C1/C=C2[C@H](CC[C@]3(C)[C@@H]([C@@]4(C)OC(C)(C)O[C@@H]4CCC(C)(C)O)CC[C@@]23O)[C@@]2(C)C[C@@H]3OC(C)(C)O[C@@H]3C[C@@H]12`, the CI is recorded as 0.17.

Tested on in another series: not listed separately
The series is described as follows: Synergistic cytotoxicity against mouse L5178 cells expressing human ABCB1 assessed as combination index at ED50 using 3.75:1 test compound to doxorubicin ratio after 48 hrs by MTT-based checkerboard microplate method.
Conditions: not given
The class given is functional. Put shortly: as §1
For the molecule `C=CCO/N=C1/C=C2C3=CC[C@H]([C@@]4(C)OC(C)(C)O[C@@H]4CCC(C)(C)O)[C@@]3(C)CC[C@@H]2[C@@]2(C)C[C@@H]3OC(C)(C)O[C@@H]3C[C@@H]12`, the CI is 0.25.

Turning to `C=CCO/N=C1/C=C2[C@H](CC[C@]3(C)[C@@H]([C@@]4(C)OC(C)(C)O[C@@H]4CCC(C)(C)O)CC[C@@]23O)[C@@]2(C)C[C@@H]3OC(C)(C)O[C@@H]3C[C@@H]12`, the CI is recorded as 0.23.

Tested on in another series: not listed separately
The series is described as follows: Synergistic cytotoxicity against mouse L5178 cells expressing human ABCB1 assessed as combination index at ED50 using 60:1 test compound to doxorubicin ratio after 48 hrs by MTT-based checkerboard microplate method.
Conditions: not given
In kind it is functional. The method, boiled down:
as §1
As for `C=CCO/N=C1/C=C2C3=CC[C@H]([C@@]4(C)OC(C)(C)O[C@@H]4CCC(C)(C)O)[C@@]3(C)CC[C@@H]2[C@@]2(C)C[C@@H]3OC(C)(C)O[C@@H]3C[C@@H]12`, the CI was determined as 0.41.

`C=CCO/N=C1/C=C2[C@H](CC[C@]3(C)[C@@H]([C@@]4(C)OC(C)(C)O[C@@H]4CCC(C)(C)O)CC[C@@]23O)[C@@]2(C)C[C@@H]3OC(C)(C)O[C@@H]3C[C@@H]12`: the CI turned out to be 0.31.

Tested on in the next series: not listed separately
Kind of series: Cytotoxicity against mouse L5178 cells after 48 hrs by MTT assay. The class given is functional, cell-based. The note with it: L5178, 48 h. Put shortly: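 Parental mouse lymphoma L5178 and the MDR line made by pHa MDR1/A retrovirus transfection, selected with 60 µg/L colchicine. Grown in McCoy's 5A with horse serum at 37°C, 5% CO2. 5 x 10^4 cells/well, serial compound dilutions, 48 h. MTT added to 0.5 mg/mL final for 4 h, then 10% SDS in 0.01 M HCl overnight, OD read at 540 and 630 nm. IC50 taken as median cytotoxic activity (Dm) from control lanes of checkerboard plates, n=2.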
In general terms: Tetrazolium dyes change colour on reduction, which living cells bring about.
`C=CCO/N=C1/C=C2C3=CC[C@H]([C@@]4(C)OC(C)(C)O[C@@H]4CCC(C)(C)O)[C@@]3(C)CC[C@@H]2[C@@]2(C)C[C@@H]3OC(C)(C)O[C@@H]3C[C@@H]12` registered a half-maximal inhibitory concentration (IC50) of 55.3 µM.

As for `C=CCO/N=C1/C=C2[C@H](CC[C@]3(C)[C@@H]([C@@]4(C)OC(C)(C)O[C@@H]4CCC(C)(C)O)CC[C@@]23O)[C@@]2(C)C[C@@H]3OC(C)(C)O[C@@H]3C[C@@H]12`, half-maximal inhibition (IC50) was put at 36.7 µM. Compared with the last molecule, the IC50 is about 1.5-fold lower.

Tested on in the next series: not listed separately
The series is described as follows: Synergistic cytotoxicity against mouse L5178 cells assessed as combination index at ED75 using 150:1 test compound to doxorubicin ratio after 48 hrs by MTT-based checkerboard microplate method. The class given is functional.
Conditions: not given
The method, boiled down:
as §1
As to `C=CCO/N=C1/C=C2C3=CC[C@H]([C@@]4(C)OC(C)(C)O[C@@H]4CCC(C)(C)O)[C@@]3(C)CC[C@@H]2[C@@]2(C)C[C@@H]3OC(C)(C)O[C@@H]3C[C@@H]12`, the CI came out at 0.63.

Turning to `C=CCO/N=C1/C=C2[C@H](CC[C@]3(C)[C@@H]([C@@]4(C)OC(C)(C)O[C@@H]4CCC(C)(C)O)CC[C@@]23O)[C@@]2(C)C[C@@H]3OC(C)(C)O[C@@H]3C[C@@H]12`, the CI is 0.99.

In a further series the target is ABCB1 (P-glycoprotein) (Homo sapiens, UniProt P08183). The series is described as follows: Inhibition of human ABCB1 expressed in mouse L5178 cells assessed as increase in rhodamine-123 accumulation at 2 uM after 10 mins by flow cytometric analysis relative to control. The class given is cell-based. The conditions noted are these: mouse L5178 cells expressing human ABCB1, probe rhodamine-123. Put shortly: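 Cells at 2 × 10^6/mL were preincubated 10 min with compound. Rhodamine 123 then added to 5.2 µM final, 20 min at 37 °C. Cells washed twice in PBS, resuspended and read by flow cytometry. Percent inhibition was scaled between MDR-cell accumulation (0%) and parental L5178 accumulation (100%). Controls: 100 nM tariquidar (positive) and 2% DMSO (negative).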
ABCB1 (P-glycoprotein), sequence (P08183 whole entry): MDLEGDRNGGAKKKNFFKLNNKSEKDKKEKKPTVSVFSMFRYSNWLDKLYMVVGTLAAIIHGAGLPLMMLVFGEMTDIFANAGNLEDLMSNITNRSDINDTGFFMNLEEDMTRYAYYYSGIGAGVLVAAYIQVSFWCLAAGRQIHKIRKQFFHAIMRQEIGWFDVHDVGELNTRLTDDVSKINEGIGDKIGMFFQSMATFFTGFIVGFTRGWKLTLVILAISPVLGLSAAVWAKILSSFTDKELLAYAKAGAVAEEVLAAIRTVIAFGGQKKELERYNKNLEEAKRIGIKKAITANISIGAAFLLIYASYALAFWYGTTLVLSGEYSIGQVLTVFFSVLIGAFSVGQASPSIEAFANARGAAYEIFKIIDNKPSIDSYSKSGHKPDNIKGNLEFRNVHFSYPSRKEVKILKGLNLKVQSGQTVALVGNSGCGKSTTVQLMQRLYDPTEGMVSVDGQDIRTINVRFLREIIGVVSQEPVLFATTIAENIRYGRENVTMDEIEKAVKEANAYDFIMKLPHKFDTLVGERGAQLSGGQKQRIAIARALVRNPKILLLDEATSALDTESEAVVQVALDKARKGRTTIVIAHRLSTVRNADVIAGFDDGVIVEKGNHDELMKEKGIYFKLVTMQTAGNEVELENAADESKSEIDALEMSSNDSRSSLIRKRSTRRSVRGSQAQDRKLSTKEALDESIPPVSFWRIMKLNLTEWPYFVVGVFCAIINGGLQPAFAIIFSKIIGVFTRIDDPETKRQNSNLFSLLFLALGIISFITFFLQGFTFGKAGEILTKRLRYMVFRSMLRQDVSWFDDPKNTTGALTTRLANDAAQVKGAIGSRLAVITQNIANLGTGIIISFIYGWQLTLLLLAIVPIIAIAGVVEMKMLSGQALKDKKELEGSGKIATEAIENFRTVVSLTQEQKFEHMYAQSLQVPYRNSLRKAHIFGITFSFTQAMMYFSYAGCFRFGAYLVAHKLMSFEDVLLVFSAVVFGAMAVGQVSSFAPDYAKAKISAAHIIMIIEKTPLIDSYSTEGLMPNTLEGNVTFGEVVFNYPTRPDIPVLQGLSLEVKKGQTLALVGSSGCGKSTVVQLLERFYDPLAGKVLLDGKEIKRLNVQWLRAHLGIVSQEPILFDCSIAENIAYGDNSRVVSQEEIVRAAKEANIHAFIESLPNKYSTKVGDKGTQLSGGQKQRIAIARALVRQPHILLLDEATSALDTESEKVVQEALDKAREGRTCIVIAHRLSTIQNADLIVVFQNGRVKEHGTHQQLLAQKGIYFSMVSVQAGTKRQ
In general terms: In flow cytometry, cells or beads pass a laser one at a time.
With `C=CCO/N=C1/C=C2C3=CC[C@H]([C@@]4(C)OC(C)(C)O[C@@H]4CCC(C)(C)O)[C@@]3(C)CC[C@@H]2[C@@]2(C)C[C@@H]3OC(C)(C)O[C@@H]3C[C@@H]12`, the inhibition at 10 min, 2 µM came out at 61.1%.

As for `C=CCO/N=C1/C=C2[C@H](CC[C@]3(C)[C@@H]([C@@]4(C)OC(C)(C)O[C@@H]4CCC(C)(C)O)CC[C@@]23O)[C@@]2(C)C[C@@H]3OC(C)(C)O[C@@H]3C[C@@H]12`, the inhibition at 10 min, 2 µM turned out to be 24.2%.
